Values joined by “and” are separate entries in the source; they are usually repeats but may differ in a detail not shown here. Equal entries are not always repeated.
What was measured:
Type in all cases: functional
Mus musculus [1] = species on record: Mus musculus; assay: (§1) Change in entry latency expressed as [(entry latency on day 2)-(entry latency on day 1)]
Mus musculus [2] = assay: Minimum effective dose administered subcutaneously in mouse, activity given with reference to piracetam; details: for minimal effective dose: Mus musculus, sc, read-out: MED
Summary of the method: (§2)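 Mouse passive avoidance with scopolamine-induced amnesia (1.5 mg/kg ip after training; 40 cm fall into 10 °C water as punishment). Compounds are given sc in 1:10 dilution steps 20 min before training, in saline or DMSO/H2O. […] Piracetam is the ip reference.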

Mus musculus [3] = assay: Nootropic effect of the compound, when administered subcutaneously, on mouse passive Avoidance test, using Scopolamine as Amnesic drug on 1 st day
Mus musculus [4] = assay: Nootropic effect of the compound, when administered subcutaneously, on mouse passive Avoidance test, using Scopolamine as Amnesic drug on 2 nd day
Mus musculus [5] = assay: Minimum effective dose administered subcutaneously in mouse passive avoidance test; details: sc, read-out: MED; summary of the method: as §2
Mus musculus [6] = species on record: Mus musculus; assay: as §1; remark: listed apart in the source
Summary of the method: (§3)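 Mouse passive avoidance test using a light/dark box. Entering the dark side drops the mouse 40 cm into 10 °C water. Training is on day 1 and retention 24 h later. Test drug is given sc 20 min before training, in saline or DMSO/H2O vehicle. […] Mice not entering within 60 s are excluded. Retention latency is capped at 120 s. Δ = day 2 − day 1 latency.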

Mus musculus [7] = assay: Minimum effective dose administered subcutaneously in mouse, activity given with reference to piracetam, dose administered is limited by solubility problems; details: sc, read-out: MED; summary of the method: as §2
Mus musculus [8] = species on record: Mus musculus; assay: Change in entry latency expressed as [(latency on day 2)-(latency on day 1)]; summary of the method: as §3
Mus musculus [9] = assay: Effect of 0.1 mg/kg compound in the presence of saline on Amnesia in mouse passive Avoidance test on 1st day
Summary of the method: (§4)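 Mouse passive avoidance without an amnesic agent. Compound is given ip at 0.1 mg/kg 20 min before training, followed by saline. Entry latency into the dark compartment (punishment: 40 cm fall into 10 °C water) is recorded on day 1 and in retention 24 h later, capped at 120 s. Compared with saline controls.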

Mus musculus [10] = assay: Effect of 0.1 mg/kg compound in the presence of saline on Amnesia in mouse passive Avoidance test on 2nd day, ip; details: route intraperitoneal; summary of the method: as §4
Mus musculus [11] = assay: Effect of 0.1 mg/kg compound on Amnesia induced by Baclofen (2 mg/Kg ip) in mouse passive Avoidance test on 1 st day at 0.1 mg/kg, ip
Summary of the method: (§5)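 Mouse passive avoidance. Compound is given ip 20 min before training. Diphenhydramine (20 mg/kg ip) or baclofen (2 mg/kg ip) is injected immediately after training. Entry latency into the dark, water-pitfall compartment is measured on day 1 and 24 h later, capped at 120 s. Compared with amnesic-only mice.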

Mus musculus [12] = assay: Effect of 0.1 mg/kg compound on Amnesia induced by diphenhydramine (20 mg/Kg) in mouse passive Avoidance test on 1st day (no. of animals = 12); summary of the method: as §5
Mus musculus [13] = assay: Effect of 0.1 mg/kg compound on Amnesia induced by diphenhydramine (20 mg/Kg) in mouse passive Avoidance test on 1st day; (no. of animals = 11); summary of the method: as §5
Mus musculus [14] = assay: Effect of 0.1 mg/kg compound on Amnesia induced by diphenhydramine (20 mg/Kg) in mouse passive Avoidance test on 2 nd day (no. of animals = 11); summary of the method: as §5
Mus musculus [15] = assay: Effect of 0.1 mg/kg compound on Amnesia induced by diphenhydramine (20 mg/Kg) in mouse passive Avoidance test on 2 nd day (no. of animals = 12); summary of the method: as §5
Mus musculus [16] = assay: Effect of compound on Amnesia induced Clonidine (0.125 mg/kg) in mouse passive Avoidance test on 1st day at 0.1 mg/kg, ip; details: route intraperitoneal
Summary of the method: (§6)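 Mouse passive avoidance. Compound is given ip 20 min before training. Clonidine (0.125 mg/kg ip) is injected 60 min before training. Entry latency into the dark compartment (40 cm fall into 10 °C water) is measured on day 1 and 24 h later, capped at 120 s. Compared with clonidine-only mice.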

Mus musculus [17] = assay: Effect of compound on Amnesia induced Clonidine (0.125 mg/kg) in mouse passive Avoidance test on 2 nd day at 0.1 mg/kg, ip; details: route intraperitoneal; summary of the method: as §6
Mus musculus [18] = assay: Effect of compound on Amnesia induced by Baclofen (2 mg/Kg ip) in mouse passive Avoidance test on 2 nd day at 0.1 mg/kg, ip; details: route intraperitoneal; summary of the method: as §5
Mus musculus [19] = assay: Nootropic effect of the compound, when administered subcutaneously, on mouse passive Avoidance test, using Scopolamine as Amnesic drug on 2nd day; summary of the method: as §3
Mus musculus [20] = assay: Nootropic effect of the compound, when administered subcutaneously, on mouse passive Avoidance test, using Scopolamine as Amnesic drug on 2 nd day; dose is limited by solubility problems; summary of the method: as §3
Mus musculus [21] = assay: Minimum effective dose administered intraperitoneally in mouse passive avoidance test; details: ip, read-out: MED
Mus musculus [22] = assay: Effect of 0.1 mg/kg compound, when administered intraperitoneally along with saline, on Amnesia in mouse passive Avoidance test on 1st day; details: route intraperitoneal; summary of the method: as §4
Mus musculus [23] = assay: Effect of 0.1 mg/kg compound, when administered intraperitoneally along with saline, on Amnesia in mouse passive Avoidance test on 2nd day; details: route intraperitoneal; summary of the method: as §4
Mus musculus [24] = assay: Effect of 0.1 mg/kg compound, when administered intraperitoneally, on Amnesia induced by Baclofen (2 mg/Kg ip) in mouse passive Avoidance test on 1st day; details: route intraperitoneal; summary of the method: as §5
Mus musculus [25] = assay: Effect of 0.1 mg/kg compound, when administered intraperitoneally, on Amnesia induced by Baclofen (2 mg/Kg ip) in mouse passive Avoidance test on 2nd day; details: route intraperitoneal; summary of the method: as §5
Mus musculus [26] = assay: Effect of 0.1 mg/kg compound, when administered intraperitoneally, on Amnesia induced by Clonidine (0.125 mg/Kg ip) in mouse passive Avoidance test on 2 nd day; details: route intraperitoneal; summary of the method: as §6
Mus musculus [27] = assay: Effect of 0.1 mg/kg compound, when administered intraperitoneally, on Amnesia induced by diphenhydramine (20 mg/Kg) in mouse passive Avoidance test on 2 nd day; details: route intraperitoneal; summary of the method: as §5
Mus musculus [28] = assay: Effect of 0.1 mg/kg compound, when administered intraperitoneally, on Amnesia induced by diphenhydramine (20 mg/Kg) in mouse passive Avoidance test on 1st day; details: route intraperitoneal; summary of the method: as §5
Mus musculus [29] = assay: Effect of 0.1 mg/kg compound, when administered intraperitoneally, on Amnesia induced Clonidine (0.125 mg/kg) in mouse passive Avoidance test on 1st day; details: route intraperitoneal; summary of the method: as §6

Row | Structure (SMILES) | minimal effective dose (Mus musculus [2]) [mg/kg] | Entry latency (Mus musculus [3]) [s] | Entry latency (Mus musculus [4]) [s] | minimal effective dose (Mus musculus [5]) [mg/kg] | Change in entry latency (Mus musculus [6]) | further results
1 | CC(=O)N1CCN(S(=O)(=O)c2ccccc2)CC1 | 0.01 | 17.5 | 104 | – | – | Entry latency (Mus musculus [1]): 86.5 s
2 | CCC(=O)N1CCN(S(=O)(=O)c2ccc(Cl)cc2)CC1 | – | – | – | > 0.1 | – | –
3 | CC(=O)N1CCN(S(=O)(=O)c2ccc(F)cc2)CC1 | 0.01 | 19.8 | 89 | – | – | Entry latency (Mus musculus [1]): 69.2 s
4 | CCCC(=O)N1CCN(C(=O)c2ccccc2)CC1 | 1 | 13.8 | 103.6 | – | 89.8 s | –
5 | CCC(=O)N1CCN(S(=O)(=O)c2ccc(OC)cc2)CC1 | – | – | – | – | – | minimal effective dose (Mus musculus [7]): > 1 mg/kg
6 | CCC(=O)N1CCN(C(=O)c2ccc(Cl)cc2)CC1 | – | – | – | – | – | minimal effective dose (Mus musculus [7]): > 1 mg/kg
7 | CCC(=O)N1CCN(C(=O)c2ccccc2)CC1 | 0.001 | 20.5 | 91.5 | – | 71 s and 69.1 s and 68.5 s and 67 s | Change in entry latency (Mus musculus [8]): 56 s and 63.8 s; Entry latency (Mus musculus [9]): 17.2 s; Entry latency (Mus musculus [10]): 86.3 s; Entry latency (Mus musculus [11]): 17.2 s; Entry latency (Mus musculus [12]): 14.4 s; Entry latency (Mus musculus [13]): 15.8 s; Entry latency (Mus musculus [14]): 84.3 s; Entry latency (Mus musculus [15]): 81.4 s; Entry latency (Mus musculus [16]): 15 s; Entry latency (Mus musculus [17]): 78.8 s; Entry latency (Mus musculus [18]): 73.2 s
8 | CCC(=O)N1CCN(C(=O)c2ccc([N+](=O)[O-])cc2)CC1 | 1 | 18.8 | 104.3 | – | 85.5 s | –
9 | CCC(=O)N1CCN(S(=O)(=O)c2ccc(C)cc2)CC1 | – | 16.6 | 88.6 | 10 | – | Entry latency (Mus musculus [1]): 72 s
10 | CCC(=O)N1CCN(Cc2ccccc2)CC1 | 10 | 12.8 | – | – | 81.1 s | Entry latency (Mus musculus [19]): 93.9 s
11 | CC1C[C@@H]2CN(C(=O)c3ccccc3)CCN2C1=O (stereo in doubt; endo) | 1 | – | – | – | – | –
12 | CC(=O)N1CCN(C(=O)c2ccccc2)CC1 | 10 | 11.3 | – | – | 107.7 s | Entry latency (Mus musculus [20]): 119 s
13 | CCCC(=O)N1CCN(S(=O)(=O)c2ccc(F)cc2)CC1 | – | – | – | > 10 | – | –
14 | CCC(=O)N1CCN(S(=O)(=O)c2ccc(F)cc2)CC1 | – | 15.9 | 90.6 | 0.01 | – | Entry latency (Mus musculus [1]): 74.7 s
15 | CCCC(=O)N1CCN(S(=O)(=O)c2ccccc2)CC1 | – | 15 | 85.4 | 1 | 70.4 s | –
16 | CCC(=O)N1CCN(C(=O)c2ccc(OC)cc2)CC1 | 10 | 17.6 | 96.1 | – | 78.5 s | –
17 | CC(=O)N1CCN(C(=O)c2ccc(F)cc2)CC1 | 10 | 17.5 | 91.1 | – | 72.6 s | –
18 | CN1C2CC(OC(=O)C(CO)c3ccccc3)CC1C1OC12.NC(=O)CN1CCCC1=O (stereo unspecified) | – | 17.6 | 108.8 | – | – | Entry latency (Mus musculus [1]): 91.2 s; minimal effective dose (Mus musculus [21]): 30 mg/kg
19 | CC(=O)N1CCN(S(=O)(=O)c2ccc(F)cc2)CC1C (stereo unspecified) | – | 16.6 | 99.2 | 0.1 | – | –
20 | CC1C[C@@H]2CN(C(=O)c3ccccc3)CCN2C1=O (stereo in doubt; exo) | – | – | – | – | – | MED (Mus musculus [2]): 1 mg/kg
21 | CCCCC(=O)N1CCN(S(=O)(=O)c2ccc(F)cc2)CC1 | – | – | – | > 0.1 | – | –
22 | CCCN1CCN(S(=O)(=O)c2ccc(F)cc2)CC1 | 1 | 15.3 | 96.7 | – | 81.4 s | –
23 | CCC(=O)N1CCN(S(=O)(=O)c2ccc([N+](=O)[O-])cc2)CC1 | – | – | – | – | – | minimal effective dose (Mus musculus [7]): > 0.1 mg/kg
24 | CCC(=O)N1CCN(S(=O)(=O)c2ccccc2)CC1 | – | 19 | 132 | 0.1 | – | Entry latency (Mus musculus [1]): 113 s
25 | O=C1CCC2CN(S(=O)(=O)c3ccc(F)cc3)CCN12 (stereo unspecified) | – | – | – | – | 80.2 s and 64.1 s and 66.7 s | Change in entry latency (Mus musculus [8]): 79.6 s; Entry latency (Mus musculus [22]): 14.3 s; Entry latency (Mus musculus [23]): 94.5 s; Entry latency (Mus musculus [24]): 12.3 s; Entry latency (Mus musculus [25]): 76.4 s; Entry latency (Mus musculus [26]): 81.2 s; Entry latency (Mus musculus [27]): 95.2 s; Entry latency (Mus musculus [28]): 15.6 s; Entry latency (Mus musculus [29]): 14.5 s
26 | CCC(=O)N1CCN(C(=O)c2ccc(F)cc2)CC1 | 30 | 16.9 | 77.1 | – | 60.2 s | –
27 | CN1[C@@H]2C[C@@H](OC(=O)[C@H](CO)c3ccccc3)C[C@H]1[C@@H]1O[C@@H]12 [SCOPOLAMINE] | – | – | – | – | – | minimal effective dose (Mus musculus [21]): 1.5 mg/kg
28 | CCCC(=O)N1CCN(C(=O)c2ccc(F)cc2)CC1 | 10 | 19.8 | 112 | – | 92.2 s | –
29 | CCCCCC(=O)N1CCN(S(=O)(=O)c2ccc(F)cc2)CC1 | – | 16.6 | 81.5 | 1 | – | Entry latency (Mus musculus [1]): 64.9 s
30 | CCC(=O)N1CCN(C(=O)c2ccc(C)cc2)CC1 | – | – | – | – | – | minimal effective dose (Mus musculus [7]): > 1 mg/kg

From ChEMBL document CHEMBL1133526, “Molecular simplification of 1,4-diazabicyclo[4.3.0]nonan-9-ones gives piperazine derivatives that maintain high nootropic activity” (2000)
